Drawing on ChEMBL document CHEMBL4351020, “Application of hydrazino and hydrazido linkers to connect benzenesulfonamides with hydrophilic/phobic tails for targeting the middle region of human carbonic anhydrases active site: Selective inhibitors of hCA IX” (Eur J Med Chem, 2019), this text covers Ki, IC50 and Activity for 15 compounds.

Molecules are shown by their SMILES.

One experiment deals with Carbonic anhydrase 1 (Homo sapiens, UniProt P00915). The experiment in a line: Inhibition of human recombinant carbonic anhydrase 1 expressed in Escherichia coli by stopped flow CO2 hydration assay.
Sequence of Carbonic anhydrase 1 (P00915 whole entry): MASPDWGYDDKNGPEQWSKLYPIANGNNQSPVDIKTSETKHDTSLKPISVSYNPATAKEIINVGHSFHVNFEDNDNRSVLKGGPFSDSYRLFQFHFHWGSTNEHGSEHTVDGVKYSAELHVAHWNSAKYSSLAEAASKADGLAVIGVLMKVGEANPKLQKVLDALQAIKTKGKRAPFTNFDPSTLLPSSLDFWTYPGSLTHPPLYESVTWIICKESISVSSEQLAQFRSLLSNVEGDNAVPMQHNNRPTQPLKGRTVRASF
In the next experiment the target is Carbonic anhydrase 2 (Homo sapiens, UniProt P00918). The experiment in a line: Inhibition of human recombinant carbonic anhydrase 2 expressed in Escherichia coli by stopped flow CO2 hydration assay.
The next experiment deals with Carbonic anhydrase 9 (Homo sapiens, UniProt Q16790).
Experiment [1] deals with MCF7. The experiment can be described thus: Antiproliferative activity against human MCF7 cells measured after 48 hrs under hypoxia condition by MTT assay. In kind it is functional, cell-based. The settings on record: MCF7, 48 h. The method, boiled down:
(§1)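 MCF-7 (ATCC) grown in DMEM with 10% heat-inactivated FBS, 1% L-glutamine (2.5 mM), HEPES (10 mM), 50 µg/mL gentamycin, at 37 C, 5% CO2. Hypoxia induced chemically with CoCl2 (100 µM); normoxic cells without it. Viability by MTT colorimetric assay after 48 h exposure; IC50 is the concentration giving 50% growth inhibition relative to untreated controls.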
A general note: Tetrazolium dyes change colour on reduction, which living cells bring about.

Experiment [2] concerns MCF7. The experiment can be described thus: Antiproliferative activity against human MCF7 cells measured after 48 hrs under normoxia condition by MTT assay. The settings on record: MCF7, 48 h. It counts as functional, cell-based. Put shortly:
as §1

Experiment [3] relates to MCF7. The experiment can be described thus: Induction of cell cycle arrest in human MCF7 cells assessed as accumulation at Pre-G1 phase at IC50 after 24 hrs by propidium iodide staining based flow cytometric analysis (reference value: 1.89%). In kind it is functional.
Experiment [4] relates to MCF7. The experiment can be described thus: Induction of cell cycle arrest in human MCF7 cells assessed as accumulation at G0/G1 phase at IC50 after 24 hrs by propidium iodide staining based flow cytometric analysis (reference value: 56.27%). In kind it is functional.
The test system of experiment [5] is MCF7. The experiment in a line: Induction of cell cycle arrest in human MCF7 cells assessed as accumulation at S phase at IC50 after 24 hrs by propidium iodide staining based flow cytometric analysis (reference value: 41.36%). It counts as functional. On the technique in general: A flow cytometer gives signals particle by particle.
Experiment [6] relates to MCF7. The experiment in a line: Induction of cell cycle arrest in human MCF7 cells assessed as accumulation at G2/M phase at IC50 after 24 hrs by propidium iodide staining based flow cytometric analysis (reference value: 2.37%). In kind it is functional.
The test system of experiment [7] is MCF7. The experiment in a line: Induction of apoptosis in human MCF7 cells assessed as early apoptotic cells by Annexin V-FITC/propidium iodide staining based flow cytometry (reference value: 1.05%). It counts as functional.
In experiment [8] the test system is MCF7. The experiment in a line: Induction of apoptosis in human MCF7 cells assessed as late apoptotic cells by Annexin V-FITC/propidium iodide staining based flow cytometry (reference value: 0.49%). It counts as functional.
The subject of experiment [9] is MCF7. The experiment in a line: Induction of apoptosis in human MCF7 cells assessed as necrotic cells by Annexin V-FITC/propidium iodide staining based flow cytometry (reference value: 0.35%). It counts as functional.
Experiment [10] deals with MCF7. The experiment can be described thus: Induction of apoptosis in human MCF7 cells assessed as total apoptotic cells by Annexin V-FITC/propidium iodide staining based flow cytometry (reference value: 1.54%). In kind it is functional.

Broadly, the Ki is the equilibrium dissociation constant of an inhibitor or competing ligand from its target. On to `C/C(=N\Nc1ccc(S(N)(=O)=O)cc1)c1ccc(N2CCCC2)cc1`, for which the inhibitory constant (Ki) on Carbonic anhydrase 1 came to 95.4 nM; at Carbonic anhydrase 2, 57.7 nM; on Carbonic anhydrase 9, 18.3 nM.
On the same counts, the results for `C/C(=N\Nc1ccc(S(N)(=O)=O)cc1)c1ccc(N2CCOCC2)cc1` are 149 nM, 65.6 nM and 8.9 nM.
The like results for `NS(=O)(=O)c1ccc(C(=O)N/N=C/c2ccc(N3CCCC3)cc2)cc1` were, in that order, 347 nM, 12.5 nM and 3.1 nM.
`NS(=O)(=O)c1ccc(N/N=C/c2ccc(N3CCOCC3)cc2)cc1`: the Ki at Carbonic anhydrase 1 is 87.4 nM; at Carbonic anhydrase 2 it was 34.5 nM; on Carbonic anhydrase 9, 16.5 nM.
As for `C/C(=N\Nc1ccc(S(N)(=O)=O)cc1)c1ccc(N2CCCCC2)cc1`, the Ki at Carbonic anhydrase 1 is 111 nM; at Carbonic anhydrase 2, 69.2 nM; on Carbonic anhydrase 9, 7.2 nM.
For orientation: IC50 means the concentration that gives 50% inhibition. Read a high IC50 as weaker potency in that assay. Take `C/C(=N\Nc1ccc(S(N)(=O)=O)cc1)c1ccc(N2CCN(C)CC2)cc1`: the Ki on Carbonic anhydrase 1 was 266 nM; at Carbonic anhydrase 2, 89.5 nM; on Carbonic anhydrase 9, 2 nM. The IC50 in the experiment on MCF7 [1] is 17300 nM; in the experiment on MCF7 [2], 7720 nM.
For `NS(=O)(=O)c1ccc(C(=O)N/N=C/c2ccc(-n3ccnc3)cc2)cc1`, the inhibitory constant (Ki) was determined as 130 nM on Carbonic anhydrase 1, 8.2 nM on Carbonic anhydrase 2 and 10.1 nM on Carbonic anhydrase 9. The IC50 with MCF7 [1] was 8530 nM; with MCF7 [2] it was 3320 nM. Further, the Activity came out at 19.36% with MCF7 [3]; 36.49% with MCF7 [4]; 29.66% in the experiment on MCF7 [5]; 33.85% in the experiment with MCF7 [6]; 4.29% with MCF7 [7]; 11.93% in the experiment with MCF7 [8]. Further, the Activity with MCF7 [9] is 3.14%; in the experiment with MCF7 [10], 16.22%.
As to `NS(=O)(=O)c1ccc(N/N=C/c2ccc(N3CCCC3)cc2)cc1`, the Ki on Carbonic anhydrase 1 was determined as 96.2 nM; at Carbonic anhydrase 2, 29.9 nM; on Carbonic anhydrase 9, 19.4 nM.
`C/C(=N\NC(=O)c1ccc(S(N)(=O)=O)cc1)c1ccc(N2C(=O)c3c(Cl)c(Cl)c(Cl)c(Cl)c3C2=O)cc1` came in with an inhibition constant Ki on Carbonic anhydrase 9 of 17.3 nM.
In the case of `NS(=O)(=O)c1ccc(C(=O)N/N=C/c2ccc(-n3nnc4ccccc43)cc2)cc1`, the results for the Ki at Carbonic anhydrase 1, at Carbonic anhydrase 2 and at Carbonic anhydrase 9 were 357 nM, 62.3 nM and 23.7 nM, respectively.
As for `NS(=O)(=O)c1ccc(N/N=C/c2ccc(-n3nnc4ccccc43)cc2)cc1`, the inhibition constant Ki stood at 240 nM on Carbonic anhydrase 1, 94.6 nM at Carbonic anhydrase 2 and 46.3 nM on Carbonic anhydrase 9.
As to `NS(=O)(=O)c1ccc(C(=O)N/N=C/c2ccc(N3CCCCC3)cc2)cc1`, the Ki at Carbonic anhydrase 1 was 153 nM; at Carbonic anhydrase 2 it was 9.3 nM; at Carbonic anhydrase 9, 3.3 nM.
Take `NS(=O)(=O)c1ccc(C(=O)N/N=C/c2ccc(N3CCOCC3)cc2)cc1`: the Ki at Carbonic anhydrase 1 worked out at 175 nM; at Carbonic anhydrase 2 it was 15.6 nM; on Carbonic anhydrase 9, 8.6 nM.
Consider `NS(=O)(=O)c1ccc(N/N=C/c2ccc(N3CCCCC3)cc2)cc1`, for which the Ki on Carbonic anhydrase 1 is 101 nM; at Carbonic anhydrase 2 it was 24 nM; on Carbonic anhydrase 9 it was 20.9 nM.
The like results for `NS(=O)(=O)c1ccc(N/N=C/c2ccc(-n3ccnc3)cc2)cc1` were, in that order, 76.8 nM, 17.9 nM and 14.6 nM.
